Compound activity (PubChem BioAssay)
Most compounds without a hit are left out; they make up all but 4.9% or so of the library.
STAT3 act = STAT3 signaling activation; U3A cells, IL-6 STAT3-luciferase reporter, luminescence; 100% = signal with IL-6 EC80 alone; activation (% of control), % at 5.6 µM; hit rate 0.91% among 190,000;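 active means activation above the screen-wide mean of compound activation plus 3 SD, cut at about 130% in these data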;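 further: 0% = background luminescence of wells with medium and substrate only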
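Test system: Human STAT1-deficient U3A cells with stable STAT3-luciferase reporter | Also added: Interleukin-6, 33 ng/mL | Timing: Compound pre-incubation 1 h before IL-6, then 6 h stimulation at 37 °C | Technique: Luciferase reporter luminescence | Read-out: Percent of IL-6-only median luminescence | Benchmarks: IL-6-only wells as 100% reference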
STAT1 inh = STAT1 signaling inhibition | inhibition, % at 5.5 µM | hit rate 0.35% among 200,000 | NIH 3T3 STAT1-luciferase reporter, IFN-gamma, luminescence;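 active means inhibition above a set limit, the mean inhibition across all tested compounds plus 3 SD, cut at about 34% in these data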;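 further: 0% = IFN-gamma with DMSO and 100% = IFN-gamma with 300 µM nifuroxazide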
STAT3 inh = STAT3 signaling inhibition | U3A cells, IL-6 STAT3-luciferase reporter, luminescence; host cell line lacks STAT1 | inhibition, % at 5.5 µM | hit rate 0.89% among 190,000 | AID 862;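 active means inhibition above the mean inhibition across all screened compounds plus 3 SD, cut at about 44% in these data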;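 further: 0% = DMSO only wells and 100% = 100 µM nifuroxazide control wells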
NF-kB neuron act = NF-kB expression increase, human neuronal cells; hit rate 1.6% among 190,000; AID 1239; NF-kB reporter expression; active compounds read high; fold change at 12.5 µM; in the data active means fold change above about 3.3
STAT1 activator = STAT1 signaling activation | NIH 3T3 STAT1-luciferase reporter, IFN-gamma, luminescence; 100% = IFN-gamma alone, no compound | activation (% of control), % at 5.5 µM | hit rate 2.6% among 200,000 | AID 932;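 active means activation above the screen-wide mean activation plus 3 SD, cut at about 130% in these data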;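 further: raw ratio to IFN-gamma control signal so 100% means no change and 0% no light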
APP 5'UTR act = activates APP 5'UTR luciferase reporter; SH-SY5Y APP 5'UTR luciferase reporter, luminescence; zero percent = DMSO vehicle wells; activation, % at 2 µM; hit rate 1% among 190,000; AID 1276;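 active means activation above a set limit, based on mean plus 3 SD of controls, cut at about 140% in these data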
* marks the source's active call; other numbers are inactive results.

`O=C(NCc1ccc(Cl)cc1)c1cnn2ccccc12` gave STAT3 act 106, STAT1 inh -34, STAT3 inh 3, NF-kB neuron act 2.4, STAT1 activator 131* and APP 5'UTR act 77.
Screening Cc1nc2ccccc2n1C(=O)c1cc(-c2ccc(Br)cc2)nc2ccccc12 returned STAT3 act 91, STAT1 inh -5, STAT3 inh 11, NF-kB neuron act 1.1, STAT1 activator 104 and APP 5'UTR act 10.
For COc1ccc(S(=O)(=O)N2CCN(C(=S)NC3CCCCC3)CC2)cc1 the results were STAT3 act 97, STAT1 inh -5, STAT3 inh 15, NF-kB neuron act 1.6, STAT1 activator 103 and APP 5'UTR act 9.
Screening Cc1ccnc(NC(=O)c2sc3cc(Cl)ccc3c2Cl)c1 returned STAT3 act 100, STAT1 inh -12, STAT3 inh 5, NF-kB neuron act 3.6*, STAT1 activator 111 and APP 5'UTR act 171*.
O=C(CNC(=O)c1ccccc1Cl)OCC(=O)N1CCc2ccccc21 was read as STAT3 act 116, STAT1 inh -37, STAT3 inh -17, NF-kB neuron act 2.7, STAT1 activator 134* and APP 5'UTR act 9.
Screening CCc1ccc(CN(C)Cc2nc(COc3ccccc3)no2)nc1 returned STAT3 act 99, STAT1 inh 5, STAT3 inh 4, NF-kB neuron act 0.96, STAT1 activator 94 and APP 5'UTR act 7.
O=C(NC(=S)Nc1nc2c(s1)CSc1ccccc1-2)c1ccccc1 was read as STAT3 act 167*, STAT1 inh 15, STAT3 inh -82, NF-kB neuron act 1.2, STAT1 activator 87 and APP 5'UTR act -5.
`Fc1ccc(NC(=S)NNc2ncc(C(F)(F)F)cc2Cl)c(F)c1` gave STAT3 act 49, STAT1 inh 59*, STAT3 inh 62*, NF-kB neuron act 0.35, STAT1 activator 46 and APP 5'UTR act 0.
Screening CCNc1sc(C(=O)c2cccs2)c(N)c1-c1nc2ccccc2s1 returned STAT3 act 116, STAT1 inh -6, STAT3 inh -14, NF-kB neuron act 1, STAT1 activator 105 and APP 5'UTR act 51.
For Cc1ccc2nc(SCC(=O)N3CCOCC3)[nH]c2c1 the results were STAT3 act 102, STAT1 inh -35, STAT3 inh 3, NF-kB neuron act 2.6, STAT1 activator 132* and APP 5'UTR act 80.
`O=C1C(C=NCc2cccnc2)=C(O)c2ccccc21` gave STAT3 act 103, STAT1 inh -33, STAT3 inh 1, NF-kB neuron act 2.8, STAT1 activator 130* and APP 5'UTR act 15.
`CC(C)(C)Cc1cc(N)on1` gave STAT3 act 96, STAT1 inh -5, STAT3 inh 4, NF-kB neuron act 1.2, STAT1 activator 105 and APP 5'UTR act -8.
`O=C(Nc1cc2c(cc1Cl)OCCCO2)c1ccccc1` gave STAT3 act 92, STAT1 inh -36, STAT3 inh 15, NF-kB neuron act 2.8, STAT1 activator 133* and APP 5'UTR act 65.
Screening Nc1c2c(nc3sc4c(c13)CCCCC4)CCCCC2 returned STAT3 act 106, STAT1 inh -51, STAT3 inh -4, NF-kB neuron act 4*, STAT1 activator 145* and APP 5'UTR act 185*.
Screening CCOC(=O)c1ccc(NC(=O)CSc2nnc(CNc3ccc(C)cc3)n2C)cc1 returned STAT3 act 101, STAT1 inh -5, STAT3 inh 2, NF-kB neuron act 1.1, STAT1 activator 104 and APP 5'UTR act 12.
Screening CCCCn1c(N)c(N(CCOC)C(=O)COc2ccc(Cl)cc2)c(=O)[nH]c1=O returned STAT3 act 106, STAT1 inh -5, STAT3 inh -5, NF-kB neuron act 0.93, STAT1 activator 104 and APP 5'UTR act 6.
CC1(C)CC(=O)C2=C(C1)N(Cc1ccccc1)C(=O)C2(NC(=O)C(C)(C)C)C(F)(F)F (centres undefined) was read as STAT3 act 109, STAT1 inh 0, STAT3 inh -7, NF-kB neuron act 1.2, STAT1 activator 100 and APP 5'UTR act 5.
For CC1CCC/C(=N\Nc2ccc(Cl)c(C(=O)O)c2)C1 (centres undefined) the results were STAT3 act 107, STAT1 inh -13, STAT3 inh -4, NF-kB neuron act 1.7, STAT1 activator 111 and APP 5'UTR act 217*.
`O=C1c2ccccc2NC(c2ccc3c(c2)OCCO3)N1c1ccc2c(c1)OCCO2` (centres undefined) gave STAT3 act 85, STAT1 inh -19, STAT3 inh 24, NF-kB neuron act 4.4*, STAT1 activator 119 and APP 5'UTR act 85.
